The test system of data set [1] is Human betaherpesvirus 5. The data set can be described thus: Antiviral activity against ganciclovir-resistant HCMV with DNA polymerase mutant in HEL cells assessed as reduction of virus-induced cytopathogenicity. In kind it is functional, organism-based. Conditions: Human betaherpesvirus 5, HEL. Summed up:
(§1)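 Resistant mutants raised in vitro by serial passage of HCMV AD-169 under rising drug concentrations. Confluent HEL fibroblasts infected at 100 PFU/well for 2 h, then the inoculum was removed. Cells were kept with serial compound concentrations in duplicate for 7 days at 37 °C. After ethanol fixation, cytopathicity was scored microscopically. EC50 is the concentration halving virus-induced cytopathicity.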
On the technique in general: Damage to the host cells serves as the signal in cytopathic effect assays.

For data set [2], the system named is Human betaherpesvirus 5. In words: Antiviral activity against (S)-3-hydroxy-2-phosphonomethoxypropyl cytosine-resistant HCMV with DNA polymerase mutant in HEL cells assessed as reduction of virus-induced cytopathogenicity. In kind it is functional, organism-based. Conditions: Human betaherpesvirus 5, HEL. The procedure, abridged: as §1
In data set [3] the test system is Human betaherpesvirus 5. In words: Antiviral activity against (S)-3-hydroxy-2-phosphonomethoxypropyl adenine-resistant HCMV with DNA polymerase mutant in HEL cells assessed as reduction of virus-induced cytopathogenicity. In kind it is functional, organism-based. Conditions: Human betaherpesvirus 5, HEL. The procedure, abridged: as §1
In data set [4] the test system is Human betaherpesvirus 5. The data set can be described thus: Antiviral activity against foscarnet-resistant HCMV with DNA polymerase mutant in HEL cells assessed as reduction of virus-induced cytopathogenicity. Format: functional, organism-based. Conditions: Human betaherpesvirus 5, HEL. The procedure, abridged:
as §1

The test system of data set [5] is Human betaherpesvirus 5. The data set can be described thus: Antiviral activity against acyclovir-resistant HCMV with DNA polymerase mutant in HEL cells assessed as reduction of virus-induced cytopathogenicity. As to conditions: Human betaherpesvirus 5, HEL. Format: functional, organism-based. The procedure, abridged:
as §1

For data set [6], the system named is Human betaherpesvirus 5. In words: Antiviral activity against HCMV 6 with […] mutation in HEL cells assessed as reduction of virus-induced cytopathogenicity. Format: functional, organism-based. Conditions: Human betaherpesvirus 5, HEL. Summed up:
(§2)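 Drug-resistant HCMV clinical isolates from immunocompromised patients, carrying UL97 and/or DNA polymerase mutations. Confluent HEL fibroblasts infected at 100 PFU/well for 2 h, then residual virus was removed. Medium with serial compound concentrations added in duplicate for 7 days at 37 °C. After ethanol fixation, cytopathicity was scored microscopically. EC50 is the concentration reducing cytopathicity by 50%.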

Data set [7] concerns Human betaherpesvirus 5. The data set can be described thus: Antiviral activity against HCMV 521 with […] and DNA polymerase mutation in HEL cells assessed as reduction of virus-induced cytopathogenicity. Format: functional, organism-based. As to conditions: Human betaherpesvirus 5, HEL. The procedure, abridged:
as §2

For data set [8], the system named is Human betaherpesvirus 5. In words: Antiviral activity against HCMV 530 with […] and DNA polymerase mutation in HEL cells assessed as reduction of virus-induced cytopathogenicity. Format: functional, organism-based. Conditions: Human betaherpesvirus 5, HEL. Summed up:
as §2

Data set [9] deals with Human betaherpesvirus 5. The data set can be described thus: Antiviral activity against HCMV Davis in HEL cells assessed as reduction of virus-induced cytopathogenicity after 7 days. In kind it is functional, organism-based. As to conditions: Human betaherpesvirus 5, Davis, 168 h. The procedure, abridged: (§3)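 Confluent HEL fibroblasts were infected with strain AD-169 or Davis at 100 PFU/well. After 2 h, residual virus was removed and medium with serial compound concentrations was added, in duplicate. Plates were held 7 days at 37 °C, fixed with ethanol, and scored microscopically for virus-induced cytopathicity. EC50 is the concentration reducing cytopathicity by 50%.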

Data set [10] deals with Human betaherpesvirus 5. The data set can be described thus: Antiviral activity against HCMV AD169 in HEL cells assessed as reduction of virus-induced cytopathogenicity after 7 days. Format: functional, organism-based. As to conditions: Human betaherpesvirus 5, AD169, HEL, 168 h. The procedure, abridged:
as §3

The nature of data set [11]: Cytotoxicity against HEL cells assessed as alteration in cell morphology after 3 days. In kind it is cell-based. As to conditions: human. The procedure, abridged: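 Minimum cytotoxic concentration: the lowest compound concentration causing a microscopically detectable alteration of HEL cell morphology.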
Data set [12] is described as follows: Cytotoxicity against HEL cells assessed as reduction in cell growth after 3 days. In kind it is cell-based. Conditions: human. The procedure, abridged:
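HEL cells were seeded at 5 × 10³ cells/well and allowed to proliferate for 24 h. Compound-containing medium was then added at several concentrations for 3 days at 37 °C. Cells were counted with a Coulter counter. CC50, the concentration reducing cell growth by 50% versus untreated controls, was read from plots of cell number (% of control) against concentration.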

For orientation: EC50 means the concentration that produces a half-maximal response. As a reminder, the CC50 is the concentration that lowers cell viability or growth by half.

Converted amounts (≈) assume the structure as drawn.

`Nc1ncnc2c1ncn2CCOCP(=O)(O)O` [ADEFOVIR]: the concentration for a half-maximal effect (EC50) with Human betaherpesvirus 5 [1] came out at 5.8 µg/mL (≈ 21.2 µM); with Human betaherpesvirus 5 [2], 18 µg/mL (≈ 65.9 µM); in the data set with Human betaherpesvirus 5 [3], 9.1 µg/mL (≈ 33.3 µM); in the data set on Human betaherpesvirus 5 [4] it was 128 µg/mL (≈ 469 µM); with Human betaherpesvirus 5 [5], 137 µg/mL (≈ 501 µM); with Human betaherpesvirus 5 [6], 90 µg/mL (≈ 329 µM). Further, the half-maximal effective concentration (EC50) with Human betaherpesvirus 5 [7] amounted to 20 µg/mL (≈ 73.2 µM); in the data set on Human betaherpesvirus 5 [8], 42 µg/mL (≈ 154 µM).

With `Nc1ccn(C[C@@H](CO)OCP(=O)(O)O)c(=O)n1.O.O` [CIDOFOVIR], the EC50 in the data set with Human betaherpesvirus 5 [1] was found to be 0.59 µg/mL; with Human betaherpesvirus 5 [2], 2.2 µg/mL; in the data set with Human betaherpesvirus 5 [3], 3.1 µg/mL; with Human betaherpesvirus 5 [4], 0.1 µg/mL; in the data set with Human betaherpesvirus 5 [5], 0.069 µg/mL; with Human betaherpesvirus 5 [6] it was 0.49 µg/mL. The results for the 50% effective concentration (EC50) with Human betaherpesvirus 5 [7] and with Human betaherpesvirus 5 [8] were 0.79 µg/mL and 0.62 µg/mL, respectively.

For `Nc1nc2c(ncn2COC(CO)CO)c(=O)[nH]1` [GANCICLOVIR], the concentration giving a half-maximal response (EC50) was 7.6 µg/mL (≈ 29.8 µM) with Human betaherpesvirus 5 [1]; 4.9 µg/mL (≈ 19.2 µM) in the data set with Human betaherpesvirus 5 [2]; 9.1 µg/mL (≈ 35.7 µM) in the data set with Human betaherpesvirus 5 [3]; 1.5 µg/mL (≈ 5.88 µM) in the data set with Human betaherpesvirus 5 [4]; 0.54 µg/mL (≈ 2.12 µM) in the data set with Human betaherpesvirus 5 [5]; 9.4 µg/mL (≈ 36.8 µM) in the data set with Human betaherpesvirus 5 [6]. Besides, the EC50 in the data set with Human betaherpesvirus 5 [7] is 6 µg/mL (≈ 23.5 µM); in the data set with Human betaherpesvirus 5 [8], 6.2 µg/mL (≈ 24.3 µM).

For `Cc1cn([C@@H]2O[C@H](COC(=O)c3ccccc3)[C@@]3(OS(=O)(=O)C=C3NC(=O)NC(=O)c3ccccc3)[C@H]2O[Si](C)(C)C(C)(C)C)c(=O)n(C)c1=O`, the concentration for a half-maximal effect (EC50) in the data set with Human betaherpesvirus 5 [9] and in the data set with Human betaherpesvirus 5 [10] was 2.2 µM in each case. Besides, the MCC at 72 h in data set [11] was ≥ 5 µM. The half-maximal cytotoxic concentration (CC50) at 72 h in data set [12] was determined as 100 µM.

On to `Cc1cn([C@@H]2O[C@H](COCc3ccccc3)[C@@]3(OS(=O)(=O)C=C3NC(=O)NC(=O)c3ccccc3)[C@H]2O[Si](C)(C)C(C)(C)C)c(=O)n(C)c1=O`, for which the EC50 in the data set on Human betaherpesvirus 5 [9] and in the data set with Human betaherpesvirus 5 [10] was > 50 µM each time. Moreover, the MCC at 72 h in data set [11] is > 50 µM. Further, the half-maximal cytotoxic concentration (CC50) at 72 h in data set [12] is > 50 µM.

In the case of `Cc1cn([C@@H]2O[C@H](CO[Si](C)(C)C(C)(C)C)[C@@]3(OS(=O)(=O)C=C3NC(=O)NCc3ccccc3)[C@H]2O[Si](C)(C)C(C)(C)C)c(=O)n(C)c1=O`, the figures for the concentration for a half-maximal effect (EC50) in the data set on Human betaherpesvirus 5 [9] and with Human betaherpesvirus 5 [10] were 1.1 µM and 1.3 µM, respectively. The MCC at 72 h in data set [11] stood at 4 µM. Further, in data set [12], the half-maximal cytotoxic concentration (CC50) at 72 h stood at 4.1 µM.

With `Cc1cn([C@@H]2O[C@H](CO[Si](C)(C)C(C)(C)C)[C@@]3(OS(=O)(=O)C=C3NC(=O)Nc3ccccc3)[C@H]2O[Si](C)(C)C(C)(C)C)c(=O)n(C)c1=O`, the EC50 is 0.38 µM in the data set with Human betaherpesvirus 5 [9] and ≥ 0.14 µM with Human betaherpesvirus 5 [10]. Besides, the MCC at 72 h in data set [11] turned out to be 1.4 µM. Besides, in data set [12], the half-maximal cytotoxic concentration (CC50) at 72 h was found to be 1.3 µM.

For `Nc1ncnc2c1ncn2C[C@@H](CO)OCP(=O)(O)O`, the concentration giving a half-maximal response (EC50) came out at 2 µg/mL (≈ 6.6 µM) with Human betaherpesvirus 5 [1]; 3.3 µg/mL (≈ 10.9 µM) in the data set on Human betaherpesvirus 5 [2]; 6.2 µg/mL (≈ 20.4 µM) in the data set on Human betaherpesvirus 5 [3]; 0.11 µg/mL (≈ 0.363 µM) in the data set on Human betaherpesvirus 5 [4]; 0.081 µg/mL (≈ 0.267 µM) in the data set with Human betaherpesvirus 5 [5]; 0.91 µg/mL (≈ 3 µM) in the data set on Human betaherpesvirus 5 [6]. Further, the half-maximal effective concentration (EC50) in the data set with Human betaherpesvirus 5 [7] was determined as 2.3 µg/mL (≈ 7.59 µM); in the data set on Human betaherpesvirus 5 [8] it was 1.2 µg/mL (≈ 3.96 µM).

`Cc1cn([C@@H]2O[C@H](CO[Si](C)(C)C(C)(C)C)[C@@]3(OS(=O)(=O)C=C3NC(=O)N(C(=O)Nc3ccccc3)c3ccccc3)[C@H]2O[Si](C)(C)C(C)(C)C)c(=O)n(C)c1=O`: the figures for the concentration for a half-maximal effect (EC50) in the data set with Human betaherpesvirus 5 [9] and with Human betaherpesvirus 5 [10] were > 10 µM and 15 µM, respectively. The MCC at 72 h in data set [11] worked out at 46 µM. The 50% cytotoxic concentration (CC50) at 72 h in data set [12] is 13 µM.

Consider `Cc1cn([C@@H]2O[C@H](CO)[C@@]3(OS(=O)(=O)C=C3NC(=O)NC(=O)c3ccccc3)[C@H]2O)c(=O)n(C)c1=O`, for which the EC50 with Human betaherpesvirus 5 [9] and in the data set on Human betaherpesvirus 5 [10] was > 100 µM each time. Further, the MCC at 72 h in data set [11] was 100 µM. For the same molecule, in data set [12], the CC50 at 72 h is > 50 µM.

With `Cc1cn([C@@H]2O[C@H](COC(=O)c3ccccc3)[C@@]3(OS(=O)(=O)C=C3NC(=O)NC(=O)c3ccccc3)[C@H]2O)c(=O)n(C)c1=O`, the half-maximal effective concentration (EC50) with Human betaherpesvirus 5 [9] and in the data set on Human betaherpesvirus 5 [10] was > 100 µM each time. Moreover, in [11], the MCC at 72 h is > 100 µM. In addition, in data set [12], the CC50 at 72 h was > 100 µM.

For the molecule `Cc1cn([C@@H]2O[C@H](CO[Si](C)(C)C(C)(C)C)[C@@]3(OS(=O)(=O)C=C3NC(=O)NC(=O)c3ccccc3)[C@H]2O[Si](C)(C)C(C)(C)C(C)C)c(=O)n(C)c1=O`, the EC50 in the data set with Human betaherpesvirus 5 [9] stood at 3.9 µM; in the data set on Human betaherpesvirus 5 [10], 12.1 µM. For the same molecule, the MCC at 72 h in data set [11] is ≥ 100 µM. Besides, in data set [12], the half-maximal cytotoxic concentration (CC50) at 72 h is ≥ 100 µM.

(Values after ChEMBL document CHEMBL1140035, “4"-Benzoylureido-TSAO derivatives as potent and selective non-nucleoside HCMV inhibitors. Structure-activity relationship and mechanism of antiviral action” (J Med Chem, 2008).)
